Starred links: 1 amine or outer side, 2 acyl side, 3 side chain; linkers in the order of their positions; H or OH if unused. Non-standard residues stand in square brackets, D forms with d. Residues, ends and D or L forms follow the SMILES beside them. X1 = O=C([C@@H](O)[C@H](Cc1ccccc1)N[*:1])[*:2]
Experiments:
[1] = target: T1, Protease (Human T-lymphotropic virus 1, UniProt Q82323); test: Inhibition of HTLV1 protease1; design: species or system Human T-cell leukemia virus type I
T1 sequence (Q82323 whole entry): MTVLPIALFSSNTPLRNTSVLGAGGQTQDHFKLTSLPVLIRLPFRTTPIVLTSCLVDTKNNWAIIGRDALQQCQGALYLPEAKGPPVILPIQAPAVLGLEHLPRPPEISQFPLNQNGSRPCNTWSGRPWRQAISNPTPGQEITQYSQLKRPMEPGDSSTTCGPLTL
Procedure, shortened: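 HTLV-I protease L40I mutant, which blocks autolysis and improves stability. Inhibition reported as IC50 with SEM in nM. Remaining assay steps follow an earlier published procedure.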

[2] = test system: Human immunodeficiency virus; test: Inhibition of HIV protease at 50 nM

IC50 [1] | inhibition [2] | SMILES
92 nM | > 99% | CCCCC(=O)N[C@H](C(=O)N[C@H](C(=O)N[C@@H](Cc1ccccc1)[C@H](O)C(=O)N1CSC(C)(C)[C@H]1C(=O)NCC(C)C)C(C)(C)C)c1ccccc1
96.9 nM | > 99% | CC(C)CNC(=O)[C@H]1N(C(=O)[C@@H](O)[C@H](Cc2ccccc2)NC(=O)[C@@H](NC(=O)[C@@H](NC(=O)C2CC2)c2ccccc2)C(C)(C)C)CSC1(C)C
107 nM | > 99% | CC(=O)N[C@H](C(=O)N[C@H](C(=O)N[C@@H](Cc1ccccc1)[C@H](O)C(=O)N1CSC(C)(C)[C@H]1C(=O)NCC(C)C)C(C)(C)C)c1ccccc1
98.2 nM | > 99% | CC(C)CNC(=O)[C@H]1N(C(=O)[C@@H](O)[C@H](Cc2ccccc2)NC(=O)[C@@H](NC(=O)[C@@H](NC(=O)C2CCCCC2)c2ccccc2)C(C)(C)C)CSC1(C)C
105 nM | > 99% | CC(C)CNC(=O)[C@H]1N(C(=O)[C@@H](O)[C@H](Cc2ccccc2)NC(=O)[C@@H](NC(=O)[C@@H](NC(=O)CCc2ccccc2)c2ccccc2)C(C)(C)C)CSC1(C)C
104 nM | > 99% | CCCC(=O)N[C@H](C(=O)N[C@H](C(=O)N[C@@H](Cc1ccccc1)[C@H](O)C(=O)N1CSC(C)(C)[C@H]1C(=O)NCC(C)C)C(C)(C)C)c1ccccc1
83.3 nM | > 99% | CC(C)CNC(=O)[C@H]1N(C(=O)[C@@H](O)[C@H](Cc2ccccc2)NC(=O)[C@@H](NC(=O)[C@@H](NC(=O)CC(C)(C)C)c2ccccc2)C(C)(C)C)CSC1(C)C
79.2 nM | > 99% | CC(C)CNC(=O)[C@H]1N(C(=O)[C@@H](O)[C@H](Cc2ccccc2)NC(=O)[C@@H](NC(=O)[C@@H](NC(=O)c2ccccc2)c2ccccc2)C(C)(C)C)CSC1(C)C
93.5 nM | > 99% | CC(C)CNC(=O)[C@H]1N(C(=O)[C@@H](O)[C@H](Cc2ccccc2)NC(=O)[C@@H](NC(=O)[C@@H](NC(=O)C(C)C)c2ccccc2)C(C)(C)C)CSC1(C)C
96.5 nM | > 99% | CC(C)CCC(=O)N[C@H](C(=O)N[C@H](C(=O)N[C@@H](Cc1ccccc1)[C@H](O)C(=O)N1CSC(C)(C)[C@H]1C(=O)NCC(C)C)C(C)(C)C)c1ccccc1
88.2 nM | > 99% | CCC(C)CC(=O)N[C@H](C(=O)N[C@H](C(=O)N[C@@H](Cc1ccccc1)[C@H](O)C(=O)N1CSC(C)(C)[C@H]1C(=O)NCC(C)C)C(C)(C)C)c1ccccc1 (stereo not given in full)
84.2 nM | > 99% | CCCC(C)C(=O)N[C@H](C(=O)N[C@H](C(=O)N[C@@H](Cc1ccccc1)[C@H](O)C(=O)N1CSC(C)(C)[C@H]1C(=O)NCC(C)C)C(C)(C)C)c1ccccc1 (stereo not given in full)
105 nM | > 99% | CCC(=O)N[C@H](C(=O)N[C@H](C(=O)N[C@@H](Cc1ccccc1)[C@H](O)C(=O)N1CSC(C)(C)[C@H]1C(=O)NCC(C)C)C(C)(C)C)c1ccccc1
159 nM | – | CSCC[C@H](NC(=O)[C@@H](NC(=O)[C@@H]1CCCN1C(=O)[C@@H](O)[C@H](Cc1ccccc1)NC(=O)[C@@H](NC(=O)[C@H](CCC(N)=O)NC(=O)[C@@H]1CCCN1)C(C)C)C(C)C)C(=O)N[C@@H](Cc1cnc[nH]1)C(=O)O (H-PQV[X1]PVMH-OH)
82.8 nM | > 99% | CC(C)CNC(=O)[C@H]1N(C(=O)[C@@H](O)[C@H](Cc2ccccc2)NC(=O)[C@@H](NC(=O)[C@@H](NC(=O)C(C)(C)C)c2ccccc2)C(C)(C)C)CSC1(C)C
80.4 nM | > 99% | CCC(C)(C)C(=O)N[C@H](C(=O)N[C@H](C(=O)N[C@@H](Cc1ccccc1)[C@H](O)C(=O)N1CSC(C)(C)[C@H]1C(=O)NCC(C)C)C(C)(C)C)c1ccccc1
102 nM | > 99% | CC(C)CNC(=O)[C@H]1N(C(=O)[C@@H](O)[C@H](Cc2ccccc2)NC(=O)[C@@H](NC(=O)[C@@H](NC(=O)CC(C)C)c2ccccc2)C(C)(C)C)CSC1(C)C
332 nM | > 99% | CC(C)CNC(=O)[C@H]1N(C(=O)[C@@H](O)[C@H](Cc2ccccc2)NC(=O)[C@@H](NC(=O)[C@@H](N)c2ccccc2)C(C)(C)C)CSC1(C)C
